Results as given in ChEMBL document CHEMBL3616436, “Synthesis, cytotoxicity and antimicrobial activity of thiourea derivatives incorporating 3-(trifluoromethyl)phenyl moiety” (Eur J Med Chem, 2015).
Converted amounts (≈) assume the structure as drawn. The source made the active and inactive calls. The calls are words filed in the database; no cut-off is given here.

Assays:
[1] = system: Mycobacterium tuberculosis; assay: Antimycobacterial activity against Mycobacterium tuberculosis H37Rv ATCC 25618; format: functional
In short: (§1)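 Classical test-tube successive-dilution method in Youmans' modification of Proskauer and Beck liquid medium with 10% bovine serum. Inoculum came from 14-day cultures. DMSO stock was 10 mg/mL, diluted geometrically in medium. Tubes were incubated at 37 °C. Concentrations tested were 3.1, 6.2, 12.5, 25, 50 and 100 µg/ml. MIC is the minimum concentration inhibiting growth relative to compound-free tubes.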

[2] = system: Mycobacterium tuberculosis; assay: Antimycobacterial activity against drug-sensitive Mycobacterium tuberculosis Spec. 192; format: functional; in short: as §1
Staphylococcus aureus [3] = assay: Antimicrobial activity against Staphylococcus aureus ATCC 29213 after 18 hrs by twofold serial microdilution method; format: functional; conditions: ATCC 29213, 18 h
Bacillus cereus = assay: Antimicrobial activity against Bacillus cereus ATCC 11778 at 400 ug after 18 hrs by disc-diffusion method; format: functional; conditions: ATCC 11778, 18 h, read-out: IZ
In short: (§2)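 Disc diffusion on Mueller-Hinton II agar per CLSI; 9 mm paper discs loaded with 400 µg compound from DMSO solution, dried, placed on agar; growth inhibition zone diameter read after 18 h at 35°C.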

[4] = system: Vesicular stomatitis virus; assay: Antiviral activity against Vesicular stomatitis virus ATCC VR 1540 infected in African green monkey Vero 76 cells assessed as reduction of virus-plaque formation after 2 days by crystal violet staining; format: functional, organism-based; conditions: ATCC VR 1540, Vero, 48 h
Coxsackievirus B5 = assay: Antiviral activity against Human coxsackievirus B5 ATCC VR-29 infected in African green monkey Vero 76 cells assessed as reduction of virus-plaque formation after 3 days by crystal violet staining; format: functional, organism-based; conditions: Enterovirus B, ATCC VR-29, Vero, 72 h
In short: (§3)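 Plaque reduction: Vero-76 at 2x10^5 cells/well grown to confluent monolayers, infected 2 h at 50–100 PFU/well; after removing unadsorbed virus, overlay of D-MEM, 1% inactivated FBS, 0.75% methylcellulose with or without serial compound dilutions; 3 days at 37°C, fixed and stained with crystal violet in 50% ethanol, plaques counted; EC50 by linear regression.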

[5] = system: Staphylococcus epidermidis; assay: Antimicrobial activity against Staphylococcus epidermidis ATCC 12228 after 18 hrs by twofold serial microdilution method; format: functional; conditions: ATCC 12228, 18 h
[6] = system: Human immunodeficiency virus 1; assay: Antiviral activity against HIV1 3B infected in human MT4 cells assessed as protection against virus-induced cytopathogenicity by MTT assay; format: functional, organism-based; conditions: Human immunodeficiency virus 1, 3B
Staphylococcus aureus [7] = assay: Antimicrobial activity against Staphylococcus aureus ATCC 25923 at 400 ug after 18 hrs by disc-diffusion method; format: functional; conditions: ATCC 25923, 18 h, read-out: IZ; in short: as §2
Staphylococcus aureus [8] = assay: Antimicrobial activity against Staphylococcus aureus ATCC 6538 at 400 ug after 18 hrs by disc-diffusion method; format: functional; conditions: ATCC 6538, 18 h, read-out: IZ; in short: as §2
Micrococcus luteus [9] = assay: Antimicrobial activity against Micrococcus luteus ATCC 10240 at 400 ug after 18 hrs by disc-diffusion method; format: functional; conditions: ATCC 10240, 18 h, read-out: IZ; in short: as §2
[10] = Cytotoxicity against human MT4 cells; format: cell-based
Vaccinia virus = assay: Antiviral activity against Human Vaccinia virus ATCC VR-1549 infected in African green monkey Vero 76 cells assessed as reduction of virus-plaque formation after 3 days by crystal violet staining; format: functional, organism-based; conditions: Orthopoxvirus vaccinia, ATCC VR-1549, Vero, 72 h
[11] = Antiviral activity against Bovine viral diarrhea virus 1-NADL ATCC VR-534 infected in MDBK cells assessed as protection against virus-induced cytopathogenicity after 3 to 4 days by MTT assay; format: functional, cell-based; conditions: Bovine viral diarrhea virus isolates and strains, ATCC VR-534, MDBK
In short: (§4)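 Cells seeded in 96-well plates (BHK 5x10^4, MDBK 3x10^4 cells/well), grown overnight to confluence, infected at m.o.i. 0.01 (BHK for Reo-1, MDBK for BVDV); serial compound dilutions in maintenance medium with 0.5% inactivated FBS added after 1 h; viability by MTT after 3–4 days at 37°C; EC50 for 50% protection by linear regression.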

Staphylococcus aureus [12] = assay: Antimicrobial activity against Staphylococcus aureus NCTC 4163 at 400 ug after 18 hrs by disc-diffusion method; format: functional; conditions: NCTC 4163, 18 h, read-out: IZ; in short: as §2
[13] = system: Staphylococcus epidermidis; assay: Antimicrobial activity against Staphylococcus epidermidis ATCC 35984 at 400 ug after 18 hrs by disc-diffusion method; format: functional; conditions: ATCC 35984, 18 h, read-out: IZ; in short: as §2
[14] = system: Staphylococcus epidermidis; assay: Antimicrobial activity against Staphylococcus epidermidis ATCC 35984 after 18 hrs by twofold serial microdilution method; format: functional; conditions: ATCC 35984, 18 h
[15] = Cytotoxicity against BHK cells assessed as cell viability after 48 to 96 hrs by MTT assay; format: cell-based, Mesocricetus auratus; conditions: hamster
Staphylococcus aureus [16] = assay: Antimicrobial activity against Staphylococcus aureus ATCC 29213 at 400 ug after 18 hrs by disc-diffusion method; format: functional; conditions: ATCC 29213, 18 h, read-out: IZ; in short: as §2
Bacillus subtilis = assay: Antimicrobial activity against Bacillus subtilis ATCC 6633 at 400 ug after 18 hrs by disc-diffusion method; format: functional; conditions: ATCC 6633, 18 h, read-out: IZ; in short: as §2
Proteus vulgaris = assay: Antimicrobial activity against Proteus vulgaris NCTC 4635 at 400 ug after 18 hrs by disc-diffusion method; format: functional; in short: as §2
Enterococcus faecalis = assay: Antimicrobial activity against Enterococcus faecalis ATCC 29212 at 400 ug after 18 hrs by disc-diffusion method; format: functional; in short: as §2
Staphylococcus aureus [17] = assay: Antimicrobial activity against Staphylococcus aureus ATCC 25923 after 18 hrs by twofold serial microdilution method; format: functional; conditions: ATCC 25923, 18 h
Enterococcus hirae = assay: Antimicrobial activity against Enterococcus hirae ATCC 10541 at 400 ug after 18 hrs by disc-diffusion method; format: functional; conditions: ATCC 10541, 18 h, read-out: IZ; in short: as §2
[18] = Cytotoxicity against African green monkey Vero 76 cells assessed as cell viability after 48 to 96 hrs by crystal violet staining; format: cell-based; conditions: chlorocebus sabaeus
Human alphaherpesvirus 1 = assay: Antiviral activity against Human herpesvirus 1 KOS ATCC VR-1493 infected in African green monkey Vero 76 cells assessed as reduction of virus-plaque formation after 3 days by crystal violet staining; format: functional, organism-based; conditions: Human alphaherpesvirus 1, KOS ATCC VR1493, Vero, 72 h; in short: as §3
[19] = Cytotoxicity against bovine MDBK cells assessed as cell viability after 48 to 96 hrs by MTT assay; format: cell-based, Bos taurus; conditions: cattle
Yellow fever virus = assay: Antiviral activity against Yellow fever virus 17D infected in BHK cells assessed as protection against virus-induced cytopathogenicity after 3 to 4 days by MTT assay; format: functional, cell-based
Staphylococcus aureus [20] = assay: Antimicrobial activity against Staphylococcus aureus NCTC 4163 after 18 hrs by twofold serial microdilution method; format: functional; conditions: NCTC 4163, 18 h
Staphylococcus aureus [21] = assay: Antimicrobial activity against Staphylococcus aureus ATCC 6538 after 18 hrs by twofold serial microdilution method; format: functional; conditions: ATCC 6538, 18 h
[22] = system: Staphylococcus epidermidis; assay: Antimicrobial activity against Staphylococcus epidermidis ATCC 12228 at 400 ug after 18 hrs by disc-diffusion method; format: functional; conditions: ATCC 12228, 18 h, read-out: IZ; in short: as §2
Poliovirus 1 = assay: Antiviral activity against Poliovirus type 1 ATCC VR-1562 infected in African green monkey Vero 76 cells assessed as reduction of virus-plaque formation after 2 days by crystal violet staining; format: functional, organism-based; conditions: Enterovirus C, ATCC VR-1562, Vero, 48 h
[23] = system: Mammalian orthoreovirus 1; assay: Antiviral activity against Reovirus type-1 ATCC VR-214 infected in BHK cells assessed as protection against virus-induced cytopathogenicity after 3 to 4 days by MTT assay; format: functional, cell-based; conditions: Mammalian orthoreovirus 1, ATCC VR-214, BHK; in short: as §4
Micrococcus luteus [24] = assay: Antimicrobial activity against Micrococcus luteus ATCC 9341 at 400 ug after 18 hrs by disc-diffusion method; format: functional; conditions: ATCC 9341, 18 h, read-out: IZ; in short: as §2

Question: For `NNC(=O)c1ccncc1` [ISONIAZID], which MIC [1] is on record?
Answer: 6.25 µg/mL (≈ 45.6 µM)

Question: And the MIC [2]?
Answer: 12.5 µg/mL (≈ 91.1 µM)

Question: Which results are given for `CCNC(=S)Nc1cccc(C(F)(F)F)c1`?
Answer: MIC (Staphylococcus aureus [3]): 256 µg/mL (≈ 1030 µM); zone of inhibition at 400 µg/disc (Bacillus cereus): 15 mm; MIC [1]: > 100 µg/mL; EC50 [4]: > 100 µM; EC50 (Coxsackievirus B5): > 100 µM; MIC [5]: 256 µg/mL (≈ 1030 µM); EC50 [6]: > 100 µM; zone of inhibition at 400 µg/disc (Staphylococcus aureus [7]): 15 mm; zone of inhibition at 400 µg/disc (Staphylococcus aureus [8]): 14 mm; zone of inhibition at 400 µg/disc (Micrococcus luteus [9]): 13 mm; CC50 [10]: > 100 µM; EC50 (Vaccinia virus): > 100 µM; EC50 [11]: > 100 µM; zone of inhibition at 400 µg/disc (Staphylococcus aureus [12]): 14 mm; zone of inhibition at 400 µg/disc [13]: 13 mm; MIC [14]: 512 µg/mL (≈ 2060 µM); CC50 [15]: > 100 µM; zone of inhibition at 400 µg/disc (Staphylococcus aureus [16]): 19 mm; zone of inhibition at 400 µg/disc (Bacillus subtilis): 15 mm; inhibition zone (IZ) (Proteus vulgaris): inactive; inhibition zone (IZ) (Enterococcus faecalis): inactive; MIC (Staphylococcus aureus [17]): 128 µg/mL (≈ 516 µM); zone of inhibition at 400 µg/disc (Enterococcus hirae): 13 mm; CC50 [18]: > 100 µM; EC50 (Human alphaherpesvirus 1): > 100 µM; CC50 [19]: > 100 µM; EC50 (Yellow fever virus): > 100 µM; MIC (Staphylococcus aureus [20]): 256 µg/mL (≈ 1030 µM); MIC (Staphylococcus aureus [21]): 256 µg/mL (≈ 1030 µM); MIC [2]: > 100 µg/mL; zone of inhibition at 400 µg/disc [22]: 14 mm; EC50 (Poliovirus 1): > 100 µM; EC50 [23]: > 100 µM; zone of inhibition at 400 µg/disc (Micrococcus luteus [24]): 13 mm

Question: Which MIC (Staphylococcus aureus [3]) does the source give for `COc1cccc(NC(=S)Nc2cccc(C(F)(F)F)c2)c1` here?
Answer: 32 µg/mL (≈ 98.1 µM)

Question: And the zone of inhibition at 400 µg/disc (Bacillus cereus)?
Answer: 19 mm

Question: And the MIC [1]?
Answer: > 100 µg/mL

Question: And the EC50 [4]?
Answer: > 20 µM

Question: What about the EC50 (Coxsackievirus B5) of the same compound?
Answer: > 20 µM

Question: What about the MIC [5] of the same compound?
Answer: 32 µg/mL (≈ 98.1 µM)

Question: And the EC50 [6]?
Answer: > 26 µM

Question: And the zone of inhibition at 400 µg/disc (Staphylococcus aureus [7])?
Answer: 20 mm

Question: What about the zone of inhibition at 400 µg/disc (Staphylococcus aureus [8]) of the same compound?
Answer: 23 mm

Question: What about the zone of inhibition at 400 µg/disc (Micrococcus luteus [9]) of the same compound?
Answer: 19 mm

Question: What about the CC50 [10] of the same compound?
Answer: 26 µM

Question: What about the EC50 (Vaccinia virus) of the same compound?
Answer: > 20 µM

Question: And the EC50 [11]?
Answer: > 52 µM

Question: What about the zone of inhibition at 400 µg/disc (Staphylococcus aureus [12]) of the same compound?
Answer: 20 mm

Question: What about the zone of inhibition at 400 µg/disc [13] of the same compound?
Answer: 21 mm

Question: What about the MIC [14] of the same compound?
Answer: 32 µg/mL (≈ 98.1 µM)

Question: What about the CC50 [15] of the same compound?
Answer: 12 µM

Question: And the zone of inhibition at 400 µg/disc (Staphylococcus aureus [16])?
Answer: 22 mm

Question: And the zone of inhibition at 400 µg/disc (Bacillus subtilis)?
Answer: 20 mm

Question: What about the “inhibition zone (IZ)” value (Proteus vulgaris) of the same compound?
Answer: inactive

Question: What about the zone of inhibition at 400 µg/disc (Enterococcus faecalis; ATCC 29212, 18 h, read-out: IZ) of the same compound?
Answer: 13 mm

Question: And the MIC (Staphylococcus aureus [17])?
Answer: 32 µg/mL (≈ 98.1 µM)

Question: And the zone of inhibition at 400 µg/disc (Enterococcus hirae)?
Answer: 12 mm

Question: What about the CC50 [18] of the same compound?
Answer: 20 µM

Question: What about the EC50 (Human alphaherpesvirus 1) of the same compound?
Answer: > 20 µM

Question: What about the CC50 [19] of the same compound?
Answer: 52 µM

Question: What about the EC50 (Yellow fever virus) of the same compound?
Answer: > 12 µM

Question: What about the MIC (Staphylococcus aureus [20]) of the same compound?
Answer: 32 µg/mL (≈ 98.1 µM)

Question: What about the MIC (Staphylococcus aureus [21]) of the same compound?
Answer: 32 µg/mL (≈ 98.1 µM)

Question: And the MIC [2]?
Answer: > 100 µg/mL

Question: What about the zone of inhibition at 400 µg/disc [22] of the same compound?
Answer: 22 mm

Question: And the EC50 (Poliovirus 1)?
Answer: > 20 µM

Question: What about the EC50 [23] of the same compound?
Answer: > 12 µM

Question: What about the zone of inhibition at 400 µg/disc (Micrococcus luteus [24]) of the same compound?
Answer: 24 mm
